Experiments:
Assay type in all cases: cell membranes
[1] = target: Mu-type opioid receptor (Homo sapiens) (UniProt P35372); test: Displacement of [3H]naloxone from mu opioid receptor expressed in CHO cell membrane at 10 uM
How it was run: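 Filtration binding with recombinant human µ receptor CHO cell membranes (0.017 mg/mL) and [3H]-naloxone (0.66 nM). Buffer: 50 mM Tris, 10 mM MgCl2, 1 mM EDTA, pH 7.4. Incubated 90 min, including 60 min shaking, at ca. 23 °C. Harvested onto PEI-presoaked GF/B mats, oven-dried at 50 °C, then liquid scintillation counted.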

[2] = target: Delta-type opioid receptor (Homo sapiens, UniProt P41143); test: Displacement of [3H]deltorphin-2 from human delta opioid receptor expressed in HEK293 cell membrane
Delta-type opioid receptor, sequence (P41143 whole entry): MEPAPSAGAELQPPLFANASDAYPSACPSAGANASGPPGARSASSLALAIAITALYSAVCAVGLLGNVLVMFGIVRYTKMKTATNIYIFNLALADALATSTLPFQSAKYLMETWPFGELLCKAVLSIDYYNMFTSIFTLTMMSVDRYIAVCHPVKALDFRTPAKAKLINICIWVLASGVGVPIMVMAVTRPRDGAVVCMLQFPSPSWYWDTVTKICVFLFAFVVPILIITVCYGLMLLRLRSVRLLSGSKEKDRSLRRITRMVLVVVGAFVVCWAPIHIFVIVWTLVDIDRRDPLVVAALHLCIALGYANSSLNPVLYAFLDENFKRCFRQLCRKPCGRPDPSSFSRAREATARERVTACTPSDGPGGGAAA

[3] = target: Kappa-type opioid receptor (Homo sapiens) (UniProt P41145); test: Displacement of [3H]naloxone from kappa opioid receptor expressed in HEK293 cell membrane at 10 uM
Kappa-type opioid receptor (Homo sapiens), sequence (P41145 whole entry): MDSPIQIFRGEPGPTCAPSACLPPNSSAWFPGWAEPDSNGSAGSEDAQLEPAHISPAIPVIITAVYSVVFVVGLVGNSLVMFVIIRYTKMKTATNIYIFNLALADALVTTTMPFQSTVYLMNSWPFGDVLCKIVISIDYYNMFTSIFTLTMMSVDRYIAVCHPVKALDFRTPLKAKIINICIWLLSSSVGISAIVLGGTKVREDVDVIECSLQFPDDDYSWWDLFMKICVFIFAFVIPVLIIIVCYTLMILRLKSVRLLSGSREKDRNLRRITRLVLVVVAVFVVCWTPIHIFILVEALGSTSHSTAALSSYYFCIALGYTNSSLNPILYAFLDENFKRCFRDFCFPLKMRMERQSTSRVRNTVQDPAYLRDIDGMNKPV

Mu-type opioid receptor (Homo sapiens), sequence (P35372 whole entry): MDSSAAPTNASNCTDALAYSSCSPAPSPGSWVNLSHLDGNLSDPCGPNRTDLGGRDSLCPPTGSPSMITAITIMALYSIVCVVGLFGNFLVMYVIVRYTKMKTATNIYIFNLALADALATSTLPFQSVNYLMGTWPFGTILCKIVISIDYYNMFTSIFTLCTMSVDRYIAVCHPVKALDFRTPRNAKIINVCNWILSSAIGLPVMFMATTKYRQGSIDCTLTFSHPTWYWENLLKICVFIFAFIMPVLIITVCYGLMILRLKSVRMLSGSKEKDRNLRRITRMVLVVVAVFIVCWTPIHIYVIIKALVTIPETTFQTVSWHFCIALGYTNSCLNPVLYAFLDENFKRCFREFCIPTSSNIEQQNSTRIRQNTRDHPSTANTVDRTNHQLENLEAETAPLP

Row | Structure (SMILES) | inhibition [1] | IC50 [2] | inhibition [3]
1 | COc1ccc(/C=C/C(=O)O[C@H]2C[C@]34CCN(C)[C@@]35C[C@H](O[C@]5(OC)[C@H]2OC)c2ccc(OC)c(O)c24)cc1O | 56% | 11.3 µM | 0%
2 | COc1ccc2c(c1O)[C@@]13CCN(C)[C@@]14C[C@@H]2O[C@]4(OC)[C@@H](OC)[C@@H](O)C3 | 68% | 2.1 µM | 0%
3 | COC1=CC[C@]23CCN(C)[C@@]24C[C@H](O[C@@]14O)c1ccc(OC)c(O)c13 [PROSTEPHABYSSINE] | 67% | 5.5 µM | 0%
4 | COC1=C(OC)[C@]23CCc4ccc(OC)c(O)c4[C@]2(CCN3C)CC1=O [AKNADININE] | 68% | 46 µM | 0%
5 | COc1ccc2c(c1O)[C@@]13CCN(C)[C@@]14C[C@@H]2O[C@]4(O)[C@@H](OC)[C@@H](O)C3 [LONGANINE] | 68% | 0.7 µM | 0%
6 | COC1=C2[C@@H]3Cc4ccc(OC)c(O)c4[C@]2(CCN3)C[C@H](O)[C@@H]1O [SINOCOCULINE] | 54% | 37 µM | 0%
7 | COC1=C(OC)[C@]23CCc4ccc(OC)c(O)c4[C@@]2(CC1=O)CC(=O)N3C | 49% | 17 µM | 0%
8 | COc1ccc2c(c1O)[C@@]13CC(=O)N(C)[C@@]14C[C@@H]2O[C@]4(OC)[C@@H](OC)[C@@H](OC(=O)/C=C/c1ccccc1)C3 | 74% | 5.1 µM | 0%
9 | COc1ccc2c(c1O)[C@@]13CCN(C)[C@@]14C[C@@H]2O[C@]4(OC)[C@@H](O)[C@@H](OC(=O)/C=C/c1ccccc1)C3 | 54% | 2.5 µM | 0%

From ChEMBL document CHEMBL1157800, “Hasubanan alkaloids with delta-opioid binding affinity from the aerial parts of Stephania japonica” (J Nat Prod, 2010)
